From ChEMBL document CHEMBL1156778, “Synthesis and structure-activity studies of biphenyl analogues of the tuberculosis drug (6S)-2-nitro-6-{[4-(trifluoromethoxy)benzyl]oxy}-6,7-dihydro-5H-imidazo[2,1-b][1,3]oxazine (PA-824)” (J Med Chem, 2010) come the findings set out here.

Data set [1] concerns Mycobacterium tuberculosis. The data set can be described thus: Antitubercular activity against Mycobacterium tuberculosis H37Rv in aerobic condition after 7 days by microplate alamar blue assay. It is filed as functional. The settings on record: 168 h. The essentials: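 M. tuberculosis H37Rv, replicating culture; 8-day microplate assay with Alamar blue added on day 7 to read growth. […] Mean of at least two independent determinations ± SD.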

Data set [2] concerns Mycobacterium tuberculosis. The data set can be described thus: Antitubercular activity against Mycobacterium tuberculosis H37Rv infected in BALB/c mouse measured per mouse at 100 mg/kg, po daily for 5 days a week for 3 weeks. It is filed as functional.
The subject of data set [3] is Mycobacterium tuberculosis. The data set can be described thus: Antitubercular activity against Mycobacterium tuberculosis H37Rv in anaerobic condition after 7 days by low oxygen recovery assay. It is filed as functional. Particulars: 168 h.
For data set [4], the system named is Vero. The data set can be described thus: Cytotoxicity against african green monkey Vero cells after 72 hrs by MTS assay. Particulars: Chlorocebus sabaeus. The class given is cell-based. The method, boiled down:
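VERO cells (CCL-81), 72 h exposure, tetrazolium dye read-out.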
On the technique in general: Tetrazolium assays rely on reduction of a dye to a coloured formazan, in cell work by metabolically active cells.

The nature of data set [5]: Metabolic stability in pooled human liver microsomes assessed as compound remaining after 1 hr by LC-MS-MS. The settings on record: read-out: Stability. It is filed as ADME, Microsome. The method, boiled down: (§1)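 Test compound at 1 μM with pooled CD-1 mouse or human liver microsomes (0.5 mg/mL protein) and NADPH-regenerating system (3.3 mM MgCl2, 3.3 mM G6P, 0.4 U/mL G6PD, 1.3 mM NADP+) in 75 mM phosphate, pH 7.4, 0.5% DMSO, 37 °C. Stopped at 0 and 60 min with MeCN containing metoprolol internal standard. LC-MS/MS (ESI, SRM), duplicates. % remaining = 100 × mean peak-area ratio at 60 min / at 0 min.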
(Liver microsomes are a subcellular fraction often used to study metabolism.)

The subject of data set [6] is Mycobacterium tuberculosis. Nature of the data set: Antitubercular activity against Mycobacterium tuberculosis H37Rv infected in BALB/c mouse assessed as ratio of lung CFU for compound to lung CFU for PA-824 at 100 mg/kg, po daily for 5 days a week for 3 weeks. The class given is functional.
The nature of data set [7]: Metabolic stability in pooled CD1 mouse liver microsomes assessed as compound remaining after 1 hr by LC-MS-MS. The class given is ADME, Microsome. Particulars: read-out: Stability. The method, boiled down:
as §1

The structures appear in SMILES notation. Values after ≈ are worked out from the molar mass of the structure shown. Some results are limits rather than exact numbers.

Turning to `O=[N+]([O-])c1cn2c(n1)OC[C@@H](OCc1ccc(-c3ccc(Cl)c(C(F)(F)F)c3)cc1)C2`, the MIC turned out to be 0.035 µM (≈ 0.0159 µg/mL) in data set [1] and 1.9 µM (≈ 0.862 µg/mL) in data set [3]. The CFU in data set [2] is reported as 30. The IC50 in data set [4] is > 125 µM. For the same molecule, the remaining at 1 h was determined as 92% in data set [5] and 96% in data set [7]. In addition, in data set [6], the “fold change (FC)” value was found to be 7.7.
For the molecule `N#Cc1ccc(-c2ccc(CO[C@@H]3COc4nc([N+](=O)[O-])cn4C3)cc2)cc1`, the MIC in data set [1] stood at 0.025 µM (≈ 0.00941 µg/mL); in data set [3], 0.58 µM (≈ 0.218 µg/mL). The molecule also showed a CFU in data set [2] of 4500. Moreover, the IC50 in data set [4] is > 125 µM. Besides, the remaining at 1 h in data set [5] was 95%; in data set [7] it was 58%. Moreover, in data set [6], the “fold change (FC)” value was 3.6.
For the molecule `O=[N+]([O-])c1cn2c(n1)OC[C@@H](OCc1ccc(-c3ccc(C(F)(F)F)cc3)cc1)C2`, the MIC in data set [1] was found to be 0.03 µM (≈ 0.0126 µg/mL); in data set [3] it was 1.4 µM (≈ 0.587 µg/mL). Moreover, the CFU in data set [2] is listed as 1100. Besides, the IC50 in data set [4] is > 125 µM. Further, the remaining at 1 h in data set [5] is 60%; in data set [7] it was 85%. Further, in data set [6], the “fold change (FC)” value was determined as 72.
With `CCOc1ccccc1-c1ccc(CO[C@@H]2COc3nc([N+](=O)[O-])cn3C2)cc1`, the MIC in data set [1] was 0.03 µM (≈ 0.0119 µg/mL); in data set [3] it was 0.82 µM (≈ 0.324 µg/mL). Besides, the CFU in data set [2] amounted to 540000. Also, the IC50 in data set [4] was > 125 µM. For the same molecule, the results for the remaining at 1 h in data set [5] and in data set [7] were 50% and 0.2%, respectively. In addition, the “fold change (FC)” value in data set [6] was 0.15.
For the molecule `O=[N+]([O-])c1cn2c(n1)OC[C@@H](OCc1ccc(-c3ccc(OC(F)(F)F)c(Cl)c3)cc1)C2`, the MIC in data set [1] was found to be 0.03 µM (≈ 0.0141 µg/mL); in data set [3], 0.9 µM (≈ 0.423 µg/mL). The same molecule showed a CFU in data set [2] of 6.4. In data set [4], the IC50 was > 125 µM. In addition, the remaining at 1 h in data set [5] came out at 90%; in data set [7] it was 84%. For the same molecule, the “fold change (FC)” value in data set [6] was 281.
On to `O=[N+]([O-])c1cn2c(n1)OC[C@@H](OCc1ccc(-c3ccc(F)cc3)cc1)C2`, for which the MIC is 0.015 µM (≈ 0.00554 µg/mL) in data set [1] and 1.4 µM (≈ 0.517 µg/mL) in data set [3]. Moreover, in data set [2], the CFU amounted to 5400. The IC50 in data set [4] was > 125 µM. In addition, the results for the remaining at 1 h in data set [5] and in data set [7] were 75% and 55%, respectively. Also, the “fold change (FC)” value in data set [6] is listed as 3.
`O=[N+]([O-])c1cn2c(n1)OC[C@@H](OCc1ccc(-c3ccc(Cl)c(OC(F)F)c3)cc1)C2`: the MIC in data set [1] worked out at 0.03 µM (≈ 0.0136 µg/mL); in data set [3], 1.1 µM (≈ 0.497 µg/mL). In data set [2], this molecule displayed a CFU of 150. In data set [4], the IC50 was > 125 µM. Moreover, the remaining at 1 h is 83% in data set [5] and 86% in data set [7]. Further, in data set [6], the “fold change (FC)” value is listed as 10.
In the case of `O=[N+]([O-])c1cn2c(n1)OC[C@@H](OCc1ccc(-c3ccc(C(F)(F)F)cc3Cl)cc1)C2`, the results for the MIC in data set [1] and in data set [3] were 0.03 µM (≈ 0.0136 µg/mL) and 1.4 µM (≈ 0.635 µg/mL), respectively. The CFU in data set [2] is recorded as 540. In data set [4], the IC50 was > 125 µM. Further, the remaining at 1 h in data set [5] came out at 92%; in data set [7], 93%. The “fold change (FC)” value in data set [6] is 7.2.
Turning to `O=[N+]([O-])c1cn2c(n1)OC[C@@H](OCc1ccc(-c3ccc(OC(F)(F)F)c(F)c3)cc1)C2`, the MIC came out at 0.03 µM (≈ 0.0136 µg/mL) in data set [1] and 0.34 µM (≈ 0.154 µg/mL) in data set [3]. Further, the CFU in data set [2] is listed as 4.3. In addition, in data set [4], the IC50 is > 125 µM. Moreover, the remaining at 1 h in data set [5] was found to be 93%; in data set [7] it was 86%. The “fold change (FC)” value in data set [6] is reported as 419.
With `CC(=O)c1ccc(-c2ccc(CO[C@@H]3COc4nc([N+](=O)[O-])cn4C3)cc2)cc1`, the MIC came out at 0.04 µM (≈ 0.0157 µg/mL) in data set [1] and 0.73 µM (≈ 0.287 µg/mL) in data set [3]. This molecule also gave a CFU in data set [2] of 110000. Further, the IC50 in data set [4] was > 125 µM. Also, the remaining at 1 h in data set [5] was 36%; in data set [7] it was 70%. Further, the “fold change (FC)” value in data set [6] was <0.01.
Regarding `O=[N+]([O-])c1cn2c(n1)OC[C@@H](OCc1ccc(OC(F)(F)F)cc1)C2` [PRETOMANID], the MIC in data set [1] was 0.5 µM (≈ 0.18 µg/mL); in data set [3], 2.6 µM (≈ 0.934 µg/mL). The IC50 in data set [4] is > 125 µM. For the same molecule, the remaining at 1 h in data set [5] came out at 82%. Also, the “fold change (FC)” value in data set [6] is listed as 1.

The term MIC denotes the smallest concentration in the dilution series that meets the test's criterion for growth inhibition. The IC50 is the midpoint of a concentration-inhibition curve.
